pEC50: −log10 of the molar value. ≈ marks a conversion by molar mass, not a printed value. Calls of active or inactive are those of the source. No cut-off for these calls is given here.
Assays:
[1] = biological target: T1, N-formyl peptide receptor 2 (Homo sapiens, UniProt P25090); experiment: Agonist activity at FPRL1 (unknown origin) expressed in CHO-K1 cells assessed as stimulation of beta-arrestin recruitment incubated for 150 mins by beta-galactosidase based PathHunter assay; assay type: functional, cell-based; conditions: for pEC50: read-out: EC50
T1 sequence (P25090 whole entry): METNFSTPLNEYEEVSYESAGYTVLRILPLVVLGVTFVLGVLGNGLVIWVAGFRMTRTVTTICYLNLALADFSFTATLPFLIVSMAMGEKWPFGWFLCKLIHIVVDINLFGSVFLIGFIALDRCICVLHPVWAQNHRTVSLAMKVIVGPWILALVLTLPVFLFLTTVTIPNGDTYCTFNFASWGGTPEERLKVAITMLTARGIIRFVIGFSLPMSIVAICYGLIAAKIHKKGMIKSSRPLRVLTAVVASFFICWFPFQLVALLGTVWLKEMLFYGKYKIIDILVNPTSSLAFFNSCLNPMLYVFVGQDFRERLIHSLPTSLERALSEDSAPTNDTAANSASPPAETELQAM
Method in brief: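 PathHunter CHO-K1 FPRL1 cells expressing β-gal enzyme-fragment complementation, 5000 cells/well, held overnight at 37 °C. Stimulated with half-log serial dilutions of compounds (10 mM stocks in PBS) for 150 min at 37 °C. High control was WKYMVm at 100 nM. Detection reagent added for 60 min at RT in the dark, then chemiluminescence read.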

[2] = Kinetic solubility of compound in PBS at pH 7.4 by UV-VIS absorption spectrophotometry analysis; assay type: physicochemical; conditions: for solubility kinetic: PBS, read-out: Kinetic_solubility; for Kinetic_solubility: buffer
Method in brief: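 A 10 mM DMSO stock was diluted into PBS pH 7.4 at a target of 200 µM (final PBS:DMSO 98:2), in triplicate. Agitated 500 rpm for 90 min, then filtered. Filtrate diluted to PBS:DMSO 80:20 and its UV absorbance compared against a 200–6.75 µM standard series to give the concentration remaining in solution.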

[3] = Distribution coefficient, logD of compound at pH 7.4 by shake flask method based LC-MS/MS analysis; assay type: physicochemical; conditions: octanol/water
Method in brief: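 Shake-flask method: compound diluted from 10 mM DMSO stock into equal volumes of octanol and PBS, final concentration 100 µM. Shaken 12 h, then centrifuged. Both layers analysed in triplicate by LC-MS/MS (MRM, C8 UPLC). LogD = log10 of the octanol/buffer peak-area ratio.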

[4] = biological target: T1, N-formyl peptide receptor 2; experiment: Agonist activity at FPRL1 (unknown origin) expressed in CHO-K1 cells assessed as increase in calcium mobilization incubated for 2.5 hrs by cellular based FLIPR assay; assay type: functional, cell-based; conditions: for pEC50: read-out: EC50; for EC50: cho-k1
Method in brief: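 CHO-K1 cells overexpressing hFPR2, plated at 20,000 cells/well in F-12 with 10% FBS and held overnight at 37 °C. Loaded with FLIPR Calcium 6 dye for 2 h at 37 °C, then 30 min at RT in the dark. Compounds were half-log serially diluted from 10 mM stocks in HBSS/20 mM HEPES. Cytosolic Ca2+ rise read on FLIPR Tetra. WKYMVm served as control.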

[5] = biological target: T2, N-formyl peptide receptor 2 (Homo sapiens) (UniProt P25090); experiment: Agonist activity at FPRL1 (unknown origin) expressed in CHO-K1 cells assessed as stimulation of beta-arrestin recruitment […] incubated for 150 mins by beta-galactosidase based PathHunter assay; assay type: functional, cell-based
T2 sequence (whole entry): T1 sequence (P25090 whole entry)
Method in brief: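 PathHunter CHO-K1 FPRL1 cells carry complementing β-galactosidase fragments. Plated at 5000/well, held 1 h RT, then overnight at 37 °C. Compounds were half-log serially diluted from 10 mM stocks in PBS. Stimulation 150 min at 37 °C; W-peptide (WKYMVm, 100 nM) was the high control. Detection reagent added for 60 min RT in the dark, with chemiluminescence read-out.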

[6] = biological target: T2, N-formyl peptide receptor 2 (Homo sapiens); experiment: Agonist activity at FPRL1 (unknown origin) expressed in CHO-K1 cells assessed as increase in calcium mobilization […] incubated for 2.5 hrs by cellular based FLIPR assay; assay type: functional, cell-based
Method in brief: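 CHO-K1 cells overexpressing human FPR2 (PathHunter FPRL1 line), plated at 20,000/well in F-12 with 10% FBS and held 1 h RT, then overnight at 37 °C. Calcium 6 dye loaded 2 h at 37 °C, then 30 min RT in the dark. Compounds were half-log serially diluted from 10 mM stocks in HBSS with 20 mM HEPES. Cytosolic Ca2+ rise read on FLIPR Tetra.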

[7] = Microsomal stability in human liver microsomes assessed as half life at 1 uM preincubated for 5 mins followed by NADPH regenerating system addition measured after 30 mins by LC-MS/MS analysis; assay type: ADME, Microsome; conditions: t1/2, time 35 min
Method in brief: (§1)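 Human or mouse liver microsomes (0.2 mg/mL protein) with compound at 1 µM final, pre-incubated 5 min at 37 °C. Reaction started with NADPH generating solution and agitated at 37 °C, with samples quenched up to 30 min. Centrifuged; supernatant analysed in triplicate by LC-MS.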

[8] = Microsomal stability in mouse liver microsomes assessed as half life at 1 uM preincubated for 5 mins followed by NADPH regenerating system addition measured after 30 mins by LC-MS/MS analysis; assay type: ADME, Microsome; conditions: t1/2, time 35 min; method in brief: as §1
[9] = filed as agonist, time 0.067 hrs, in the assay text read “measured for 240 s” for “incubated for 2.5 hrs”

SMILES | pEC50 [1] | solubility kinetic [2] [µM] | logD [3] | pEC50 [4] | Emax ([5]; filed as agonist) [%] | Emax [6, 9] [%] | half-life at 1 µM [7] [min] | logD ([3]; read-out: logD) | half-life at 1 µM [8] [min] | Emax [5] | EC50 ([1]; cho-k1) | Emax ([6]; time 2.5 hrs) | EC50 [4] | Kinetic_solubility [2] [µM]
CC(C)(C)OC(=O)N1CCC[C@H](N2CCC(NC(=O)Nc3ccc(Br)cc3)C2=O)C1 (stereo in doubt; 19) | 5.86 | 71 (≈ 34.2 µg/mL) | > 4 | 6.89 | – | – | – | – | – | – | – | – | – | –
O=C(Nc1ccc(Br)cc1)NC1CCN(CC2CCN(Cc3ccccc3)CC2)C1=O (stereo unspecified) | 5.65 | 192 (≈ 93.2 µg/mL) | – | 6.60 | 93 | 99 | 227 | 2.5 | 121 | – | – | – | – | –
O=C(Nc1ccc(Br)cc1)NC1CCN(Cc2ccccc2)C1=O (stereo unspecified) | – | 75 (≈ 29.1 µg/mL) | – | – | – | – | 168 | 4.4 | 127 | inactive | Not Active | inactive | Not Active | –
CC(C)(C)OC(=O)N1CCC[C@H](N2CCC(NC(=O)Nc3ccc(Br)cc3)C2=O)C1 (stereo in doubt; 20) | 6.26 | – | – | 7.22 | – | – | – | 4.1 | 30 | – | – | – | – | 54
O=C(Nc1ccc(Br)cc1)NC1CCN(C2CCNCC2)C1=O (stereo unspecified) | 5.99 | 234 (≈ 89.2 µg/mL) | – | 6.64 | 100 | 68 | – | 0.3 | – | – | – | – | – | –
CC(C)(C)OC(=O)N1CCC(CN2CCC(NC(=O)Nc3ccc(Br)cc3)C2=O)CC1 (stereo unspecified) | 5.67 | 53 (≈ 26.3 µg/mL) | – | 6.40 | 92 | 86 | 19 | > 4 | 19 | – | – | – | – | –
CC(C)(C)OC(=O)N1CCC(N2CCC(NC(=O)Nc3ccc(Br)cc3)C2=O)CC1 (stereo unspecified) | 5.20 | 61 (≈ 29.4 µg/mL) | – | 6.14 | 93 | 42 | 250 | 4.6 | 31.3 | – | – | – | – | –
O=C(Nc1ccc(Br)cc1)NC1CCN(c2cnn(-c3ccncc3)c2)C1=O (stereo unspecified) | 5.42 | 3 (≈ 1.32 µg/mL) | – | – | 103 | – | 658 | 4.3 | – | – | – | inactive | Not Active | –
CC(C)(C)OC(=O)N1CC(N2CCC(NC(=O)Nc3ccc(Br)cc3)C2=O)C1 (stereo unspecified) | 5.63 | 222 (≈ 101 µg/mL) | – | 6.39 | 103 | 67 | 113 | > 4 | 112 | – | – | – | – | –
Cc1nn(-c2ccccc2)c(C)c1N1CCC(NC(=O)Nc2ccc(Br)cc2)C1=O (stereo unspecified) | 6.40 | 57 (≈ 26.7 µg/mL) | – | 6.55 | 95 | 150 | 189 | 4.6 | 38 | – | – | – | – | –
O=C(Nc1ccc(Br)cc1)NC1CCN(C2CCN(Cc3ccccc3)C2)C1=O (stereo in doubt; 17) | 5.86 | – | 3.3 | 5.57 | – | – | – | – | – | – | – | – | – | 210
O=C(Nc1ccc(Br)cc1)NC1CCN(C2CCN(Cc3ccccc3)CC2)C1=O (stereo unspecified) | 5.54 | 152 (≈ 71.7 µg/mL) | – | 6.46 | 96 | 76 | 112 | 3.5 | 70 | – | – | – | – | –
O=C(Nc1ccc(Br)cc1)NC1CCN(CC2CCNCC2)C1=O (stereo unspecified) | 5.48 | 227 (≈ 89.7 µg/mL) | – | 6.57 | 102 | 84 | 381 | 0.8 | 140 | – | – | – | – | –
O=C(Nc1ccc(Br)cc1)NC1CCN(C2CCN(Cc3ccccc3)C2)C1=O (stereo in doubt; 18) | 6.15 | 207 (≈ 94.7 µg/mL) | – | 6.43 | – | – | 56 | 3 | 36 | – | – | – | – | –
